Source: PubChem (several laboratories)
KCNK9 block: blocks the human KCNK9 two-pore domain potassium channel; B-score at 10 µM; HEK293 KCNK9, FluxOR thallium flux fluorescence; stronger effect = lower value; Q9NPC2; 1.2% of 310,000 active;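 active = ratio B-score over 3 SD below the library mean, with starting fluorescence within 5 SD of its mean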;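 also: negative B-score means less thallium flux so channel inhibition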
Target sequence (Q9NPC2 whole entry, looked up, the tested form may be a part): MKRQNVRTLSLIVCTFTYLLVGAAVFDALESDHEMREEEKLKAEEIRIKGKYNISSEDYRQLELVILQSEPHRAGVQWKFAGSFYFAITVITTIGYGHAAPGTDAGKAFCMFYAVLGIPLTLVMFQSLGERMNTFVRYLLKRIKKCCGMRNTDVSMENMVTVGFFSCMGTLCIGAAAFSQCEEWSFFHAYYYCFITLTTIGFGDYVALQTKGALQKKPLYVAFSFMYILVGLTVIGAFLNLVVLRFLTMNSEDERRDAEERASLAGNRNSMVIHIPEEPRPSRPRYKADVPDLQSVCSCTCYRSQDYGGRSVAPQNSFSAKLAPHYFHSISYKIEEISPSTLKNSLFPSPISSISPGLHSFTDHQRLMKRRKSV
KCNK3 block: human KCNK3 channel inhibition, primary screen. 0.84% of 340,000 active. O14649. CHO-KCNK3 thallium flux, FluxOR fluorescence; stronger effect = lower value. AID 602410. B-score at 10 µM;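 active = B-score under library mean minus 4 SD, starting fluorescence ratio at most library mean plus 5 SD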;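 also: more negative B-score means stronger inhibition of thallium flux through KCNK3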
Target sequence (O14649 whole entry, looked up): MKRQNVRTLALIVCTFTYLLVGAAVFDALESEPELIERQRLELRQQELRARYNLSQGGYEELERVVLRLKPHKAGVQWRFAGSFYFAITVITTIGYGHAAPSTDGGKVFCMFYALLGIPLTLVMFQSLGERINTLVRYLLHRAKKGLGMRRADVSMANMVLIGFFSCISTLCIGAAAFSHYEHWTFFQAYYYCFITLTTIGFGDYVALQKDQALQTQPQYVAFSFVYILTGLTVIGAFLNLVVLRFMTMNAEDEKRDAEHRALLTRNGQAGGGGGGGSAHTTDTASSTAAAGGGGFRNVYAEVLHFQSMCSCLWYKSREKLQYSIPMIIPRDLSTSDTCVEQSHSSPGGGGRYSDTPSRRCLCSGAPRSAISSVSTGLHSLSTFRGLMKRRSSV
KCNQ1 inh: blocks the human KCNQ1 potassium channel | P51787 | CHO-K1 KCNQ1, FluxOR thallium flux fluorescence; stronger effect = higher value | B-score at 10 µM | 1.3% of 310,000 active;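 active = compounds whose thallium flux B-score, printed positive for inhibition, exceeds three library SD while starting fluorescence stays within three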;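 also: channel opened by potassium depolarization with thallium stimulus after 20 min compound exposure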
KCNQ1 pot: potentiators or activators of human KCNQ1 potassium channel; P51787; CHO-K1 KCNQ1, thallium flux FluxOR fluorescence; stronger effect = higher value; B-score at 10 µM; 0.35% of 310,000 active; AID 2648;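 active = fluorescence ratio B-score, a plate-corrected score, at least three library SD, with initial intensity B-score within 5 SD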
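assay system = CHO-K1 cells stably expressing KCNQ1 | medium = assay buffer, equal DMSO in all wells | timing = 37 °C overnight plating, 90-min dark dye load, 20-min compound pretreatment | measured by = kinetic FluxOR thallium fluorescence, 10-s 1-Hz baseline, 110-s post-stimulus read | measure = fluorescence change relative to baseline, converted to B score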
Cl transport mod: KCC2 (human) Cl- transport modulation. Q9H2X9. KCC2 cells, thallium flux FluoZin-2 fluorescence. B-score of Tl+ flux slope (higher = more flux/activation; lower = inhibition) at 10 µM. 2.2% of 190,000 active;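 active = thallium flux slope and its plate-corrected score both differing from the plate sample mean at a set confidence after two filtering rounds, in either direction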;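 also: slope of fluorescence scaled to starting intensity during 10 to 20 s after thallium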
hERG protect: hERG (human) protection from proarrhythmic block; 0.51% of 310,000 active; activation (rescue from dofetilide block), less the hit threshold, % at 10 µM; AID 1511; CHO-hERG, FluxOR thallium flux, dofetilide IC70 present;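 active = activation above the mean of controls blocked by dofetilide plus 5 SD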;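 also: thallium influx through hERG after potassium depolarization seen as dye fluorescence rise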
KCC2 sec1: KCC2 (human) modulation, secondary assay; shares compounds with Cl transport mod; HEK293-KCC2, thallium flux, FluoZin2 fluorescence; stronger effect = higher value; normalised thallium flux (F/F0 slope) at 10 µM; 15% of 3,700 active;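 active = thallium flux slope above the same plate's solvent-only control mean plus 3 SD; inconclusive = the two replicate wells disagree; inactive = no significant difference from solvent-only control wells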
KCC2 bumet counter: thallium flux despite bumetanide block in KCC2 cells, secondary assay 3; shares compounds with Cl transport mod; 49% of 3,700 active; HEK293-KCC2 + bumetanide/ouabain, thallium flux FluoZin2; stronger effect = higher value; normalized thallium flux at 10 µM;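 active = thallium entry rate above the same plate's blocked-transporter control wells by more than 3 SD; inconclusive = the two repeat wells disagree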;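 also: raw slope of fluorescence over initial fluorescence between 10 and 20 s after thallium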
KCC2 secondary2: KCC2 (human) modulation, second secondary assay | shares compounds with Cl transport mod | HEK293-KCC2, thallium flux FluoZin2 fluorescence; actives lie on both sides; F/F0 rise rate, 10–20 s post-thallium | normalized thallium flux at 10 µM | 23% of 3,700 active | AID 1715;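 active = thallium flux slope more than 3 SD above or below the plate's solvent-only control mean, mostly below; inconclusive = the two repeat wells disagreed; inactive = no significant shift from solvent-only controls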
HEK counter1: parental HEK flux effect, counter-screen; 46% of 3,700 active; thallium flux rate (normalised fluorescence) at 10 µM; HEK293 parental cells, thallium flux FluoZin2, ouabain; baseline-ratio fluorescence slope, 10–20 s after thallium; shares compounds with Cl transport mod;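 active = thallium flux rate significantly above the same plate's solvent-only control wells, beyond their mean plus 3 SD; inconclusive = the two replicate wells gave conflicting results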
KCC2 ouabain: KCC2 (human) modulation, ouabain retest; shares compounds with Cl transport mod; HEK293-KCC2, thallium flux FluoZin2 fluorescence; bidirectional: low = inhibitor, high = activator; raw Tl+ flux slope (below DMSO = inhibition, above = activation) at 10 µM; 48% of 3,700 active; AID 1717;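 active = thallium flux slope beyond 3 SD from same-plate DMSO control mean in most replicates, usually higher, sometimes lower; inconclusive = repeat tests gave conflicting results; inactive = no significant difference from controls in most replicates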;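 also: slope of initial-normalized fluorescence between seconds 10 and 20 after thallium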
HEK293 Tl flux2: parental HEK flux effect, counter-screen 2; shares compounds with Cl transport mod; HEK293 parental, thallium flux FluoZin-2 fluorescence slope; thallium flux slope at 10 µM; 33% of 3,700 active; AID 1718;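 active = thallium flux slope above the same plate's solvent-control mean plus 3 SD in both duplicate wells; inconclusive = duplicate wells that disagreed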;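 also: run without ouabain in cells lacking the KCC2 cotransporter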
A number is an active result; 0 = inactive; ? = inconclusive; - = no result shown. Only some compounds are listed: those with a hit (about 4.1% of all), similar ones and a draw of the others.

SMILES	KCNK9 block	KCNK3 block	KCNQ1 inh	KCNQ1 pot	Cl transport mod	hERG protect	KCC2 sec1	KCC2 bumet counter	KCC2 secondary2	HEK counter1	KCC2 ouabain	HEK293 Tl flux2
CC(Sc1nc2cc([N+](=O)[O-])ccc2n1-c1ccc(F)cc1)C(=O)NCc1ccc2c(c1)OCO2 (configuration not stated)	0	0	0	0	10	0	0	0.015	0	0.013	0	0.012
Cn1c(CSc2nc3ccccc3s2)nnc1SCC(=O)NCc1ccccn1	0	0	0	0	-4	0	0	0	0	0	?	0
COc1ccc(OCCN2C(=O)NC(C)(c3ccc(C)cc3)C2=O)cc1 (configuration not stated)	0	0	0	0	4	0	0	0	0	0	0	0
CCC12CCC3c4ccc(O)cc4CCC3C1CC(O)C2O (configuration not stated)	-	0	-	-	-	-	-	-	-	-	-	-
CC1CCCCC1NC(=S)NC(=O)c1ccccc1Br (configuration not stated)	0	0	0	0	22	0	0	0.0097	0	0.014	0.027	0.015
COc1ccc(CNC(=O)CCNS(=O)(=O)c2cc(Br)cnc2N)cc1	0	0	0	0	-	0	-	-	-	-	-	-
CCOC(=O)N1CCN(C(=S)NC(=O)c2ccc(Br)cc2)CC1	0	0	0	0	17	0	0.023	0.059	0	?	0	0.013
CCOc1ccc(NC(=O)c2cc3c(=O)n(C)c4ccccc4c3n2C)cc1	0	0	0	0	0	0	0	0	0	0	?	0
COc1ccc(C(C)(C)C)cc1NC(=O)COc1ccc(-c2nnco2)cc1	-	0	-	-	-	-	-	-	-	-	-	-
Cn1c(C(=O)NCCCN2CCN(c3ccccc3F)CC2)cc2c(=O)n(C)c3ccccc3c21	0	0	0	0	0	0	0	0	0.024	0	?	0
CN(C)c1ccc(C(CNC(=O)Cc2cccc3ccccc23)N(C)C)cc1 (configuration not stated)	0	0	0	0	-	0	-	-	-	-	-	-
CC1=C(C(=O)Nc2ccccc2)C(c2ccco2)C(C#N)=C(SCC(=O)Nc2cccc(C)c2C)N1 (configuration not stated)	0	0	0	0	0	0	-	-	-	-	-	-
CCCC(=O)c1c[nH]c(C(=O)N2CCOCC2)c1	0	0	0	0	0	0	-	-	-	-	-	-
N#Cc1cc(C(=O)c2ccccc2O)cn(-c2nccs2)c1=O	0	0	0	0	0	0	-	-	-	-	-	-
CC(=O)c1c(N2CCOCC2)[nH]c(-c2ccccc2)nc1=S	0	0	0	0	13	0	0.017	0.032	?	0.019	0.041	?
NC(=O)N1CC(O)CC1C(=O)Nc1ccc(Cl)c(Cl)c1 (configuration not stated)	0	0	0	0	0	0	0	0	0	0	0	0
Cc1nc(CC(=O)Nc2nc(-c3ccccc3)cs2)cs1	0	0	0	0	-3.4	0	0	0	?	0	0.017	0
O=C(NCc1ccco1)C1CCN(C(=O)c2cc3sccc3n2Cc2ccc(F)cc2)CC1	0	0	0	0	0	0	-	-	-	-	-	-
COc1ccccc1N=Cc1c(C)[nH]n(-c2ccc(C)cc2C)c1=O	0	0	0	0	0	0	-	-	-	-	-	-
Cc1cccc(N=Nc2c(C)[nH]n(C(N)=S)c2=O)c1C	0	-	0	0	5.8	0	0	0.0093	0	0.0098	0	?
CCCn1c(C2CCCN2c2nc(-c3cccc(Br)c3)cs2)nc2cc(Cl)c(Cl)cc21 (configuration not stated)	0	0	0	0	-	0	-	-	-	-	-	-
Cc1ccc(C(=O)Nc2cccc(-c3cn4ccccc4n3)c2)cc1	0	0	0	0	0	0	-	-	-	-	-	-
c1ccc2ncc(-n3cnnn3)cc2c1	0	0	0	0	3	0	0	0	0	0	0	0
COCCNC(=S)N1CCC(Cc2ccccc2)CC1	0	0	0	0	-4.2	0	0	0	0	0	0.015	0
CC(C)OC(=O)c1nn2c(C(F)(F)F)cc(-c3ccc(Br)o3)nc2c1Br	0	0	0	0	-	0	0	0	0	0	0	0
SMILES	KCNK9 block	KCNK3 block	KCNQ1 inh	KCNQ1 pot	Cl transport mod	hERG protect	KCC2 sec1	KCC2 bumet counter	KCC2 secondary2	HEK counter1	KCC2 ouabain	HEK293 Tl flux2
Clc1ccccc1/C=N/N1CCN(Cc2ccccc2)CC1	0	0	0	0	-	0	-	-	-	-	-	-
CCOC(=O)c1ccc(Oc2ccc(C(F)(F)F)cn2)cc1	0	0	0	0	0	0	-	-	-	-	-	-
CN(c1ccc(C(=O)COC(=O)C2CC2)cc1)S(C)(=O)=O	-	0	-	-	-	-	-	-	-	-	-	-
CN(C(=O)CSc1nc2cc([N+](=O)[O-])ccc2n1-c1ccc(F)cc1)C1CCS(=O)(=O)C1 (configuration not stated)	0	0	0	0	4.9	0	0	0.023	0	0.014	?	0.011
Cc1cc(NC(=O)Nc2cccc(C(F)(F)F)c2)no1	0	0	0	0	0	0	-	-	-	-	-	-
O=c1c2cc(Cl)ccc2[nH]c(=S)n1Cc1ccccn1	0	0	0	0	9.89	0	0	0.0666	0.0469	0.0357	0.0536	0.0338
Cc1nc2ccccc2c2c1C(=O)N(C1CCCCCCC1)C2=O	0	0	0	0	-4.8	0	0	?	0	0	0	0
CCOc1ccc(NC(=S)NNC(=O)c2cc(Br)ccc2Cl)cc1	0	0	0	0	8.52	0	0	0.0413	0	?	0.0345	0
O=C(CCl)NC(Cc1ccccc1)C(=O)OCC(=O)c1ccc(-c2ccccc2)cc1 (configuration not stated)	-	0	-	-	-	-	-	-	-	-	-	-
c1ccc(OCc2nn3c(Cn4nnc5ccccc54)nnc3s2)cc1	0	0	0	0	-2.56	0	0	0	0	0	0.0152	0
Cc1ccc(-n2cccc2/C=C2\C(=N)N3N=C(C(C)C)SC3=NC2=O)cc1	0	0	0	0	7.12	0	0	0.0367	?	0.0298	0.0312	0.0171
CC1Cc2ccccc2N1CC(=O)Nc1ccc(S(=O)(=O)N(C)C)cc1 (configuration not stated)	0	0	0	0	-3.9	0	0	0	0	0	0	?
CS(=O)(=O)N(CC(=O)N1CCc2ccccc2C1)c1cccc([N+](=O)[O-])c1	0	0	0	0	-	0	-	-	-	-	-	-
O=C(NNC(=S)NCc1ccccc1)c1ccccc1OC(F)F	0	0	0	0	0	0	-	-	-	-	-	-
Cn1cnnc1SCC(=O)NNC(=O)c1ccc([N+](=O)[O-])cc1	-	0	-	-	-	-	-	-	-	-	-	-
COc1cccc(C(=O)NNC(=O)c2ccccc2-n2cccc2)c1	0	0	0	0	0	0	-	-	-	-	-	-
